This is an account of results in ChEMBL document CHEMBL3044673, “Design, synthesis and insecticidal activity of novel phenylpyrazoles containing a 2,2,2-trichloro-1-alkoxyethyl moiety” (2010).

Assay type in all cases: functional
The test system of test [1] is Plutella xylostella. Nature of the test: Insecticidal activity against Plutella xylostella (diamondback moth) grown on compound pre-treated fresh cabbage leaves assessed as insect mortality at 5 mg/kg measured 3 days post compound treatment by leaf-dip method. As to conditions: Plutella xylostella. An outline of the steps: (§1)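 Leaf-dip stomach-toxicity assay on laboratory-reared diamondback moth. Test solutions came from a 200 mg L^-1 stock in dimethylformamide, diluted with water containing TW-20. Control leaves were treated with water and dimethylformamide. Tests were held at 25±1 °C, percentage mortality was scored 3 days after treatment, and each treatment was run three times.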

Test [2] has as its system Aphis craccivora. Nature of the test: Insecticidal activity against Aphis craccivora (cowpea aphid) infested tender soybean shoots exposed to 100 mg/kg test compound solution assessed as insect mortality measured 24 hr post compound treatment. An outline of the steps:
(§2)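 Soybean tender shoots carrying 60 aphids were dipped in test solutions. Solutions were made from a 200 mg L^-1 stock in dimethylformamide, diluted with water containing TW-20. Insects were laboratory-reared, tests were held at 25±1 °C, and mortality was scored.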

Test [3] has as its system Culex pipiens pallens. As to the kind of experiment: Insecticidal activity against Culex pipiens pallens (mosquito) assessed as insect mortality at 5 ug/kg measured 1 day post compound treatment. Particulars: 24 h. The method in brief:
(§3)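 Fourth-instar Culex pipiens pallens larvae, 20 per test, were laboratory-reared and placed in 100 mL of test solution made by adding 1 mL of compound dilution to 99 mL of water. Tests were held at 25±1 °C, percentage mortality was scored 1 day after treatment, and each test was run three times.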

Test [4] relates to Plutella xylostella. Nature of the test: Insecticidal activity against Plutella xylostella (diamondback moth) grown on compound pre-treated fresh cabbage leaves assessed as insect mortality at 100 mg/kg measured 3 days post compound treatment by leaf-dip method. The method in brief: as §1
Test [5] relates to Culex pipiens pallens. As to the kind of experiment: Insecticidal activity against Culex pipiens pallens (mosquito) assessed as insect mortality at 50 ug/kg measured 1 day post compound treatment. Particulars: 24 h. The method in brief:
as §3

Test [6] has as its system Aphis craccivora. As to the kind of experiment: Insecticidal activity against Aphis craccivora (cowpea aphid) infested tender soybean shoots exposed to 10 mg/kg test compound solution assessed as insect mortality measured 24 hr post compound treatment. Particulars: Aphis craccivora, 24 h. The method in brief:
as §2

Test [7] relates to Aphis craccivora. Nature of the test: Insecticidal activity against Aphis craccivora (cowpea aphid) infested tender soybean shoots exposed to 200 mg/kg test compound solution assessed as insect mortality measured 24 hr post compound treatment. An outline of the steps: as §2
Test [8] has as its system Culex pipiens pallens. As to the kind of experiment: Insecticidal activity against Culex pipiens pallens (mosquito) assessed as insect mortality at 10 ug/kg measured 1 day post compound treatment. As to conditions: 24 h. An outline of the steps:
as §3

Test [9] has as its system Culex pipiens pallens. As to the kind of experiment: Insecticidal activity against Culex pipiens pallens (mosquito) assessed as insect mortality at 25 ug/kg measured 1 day post compound treatment. Particulars: 24 h. The method in brief:
as §3

Test [10] concerns Plutella xylostella. Nature of the test: Insecticidal activity against Plutella xylostella (diamondback moth) grown on compound pre-treated fresh cabbage leaves assessed as insect mortality at 25 mg/kg measured 3 days post compound treatment by leaf-dip method. Particulars: Plutella xylostella. An outline of the steps: as §1
The test system of test [11] is Aphis craccivora. Nature of the test: Insecticidal activity against Aphis craccivora (cowpea aphid) infested tender soybean shoots exposed to 5 mg/kg test compound solution assessed as insect mortality measured 24 hr post compound treatment. Particulars: Aphis craccivora, 24 h. The method in brief: as §2
Test [12] concerns Plutella xylostella. Nature of the test: Insecticidal activity against Plutella xylostella (diamondback moth) grown on compound pre-treated fresh cabbage leaves assessed as insect mortality at 10 mg/kg measured 3 days post compound treatment by leaf-dip method. As to conditions: Plutella xylostella. The method in brief: as §1
Test [13] relates to Plutella xylostella. As to the kind of experiment: Insecticidal activity against Plutella xylostella (diamondback moth) grown on compound pre-treated fresh cabbage leaves assessed as insect mortality at 200 mg/kg measured 3 days post compound treatment by leaf-dip method. An outline of the steps:
as §1

Test [14] deals with Culex pipiens pallens. As to the kind of experiment: Insecticidal activity against Culex pipiens pallens (mosquito) assessed as insect mortality at 2.5 ug/kg measured 1 day post compound treatment. Particulars: 24 h. An outline of the steps: as §3
Test [15] relates to Plutella xylostella. As to the kind of experiment: Insecticidal activity against Plutella xylostella (diamondback moth) grown on compound pre-treated fresh cabbage leaves assessed as insect mortality at 50 mg/kg measured 3 days post compound treatment by leaf-dip method. The method in brief:
as §1

Test [16] deals with Culex pipiens pallens. Nature of the test: Insecticidal activity against Culex pipiens pallens (mosquito) assessed as insect mortality at 100 ug/kg measured 1 day post compound treatment. As to conditions: Culex pipiens, 24 h. An outline of the steps:
as §3

Test [17] relates to Aphis craccivora. As to the kind of experiment: Insecticidal activity against Aphis craccivora (cowpea aphid) infested tender soybean shoots exposed to 25 mg/kg test compound solution assessed as insect mortality measured 24 hr post compound treatment. An outline of the steps:
as §2

The subject of test [18] is Aphis craccivora. Nature of the test: Insecticidal activity against Aphis craccivora (cowpea aphid) infested tender soybean shoots exposed to 50 mg/kg test compound solution assessed as insect mortality measured 24 hr post compound treatment. The method in brief: as §2

As for `CCSc1c(C#N)nn(-c2c(Cl)cc(C(F)(F)F)cc2Cl)c1NC(OCCCl)C(Cl)(Cl)Cl` (centres undefined), the mortality at 5 mg/kg in the test on Plutella xylostella [1] and in the test with Aphis craccivora [11] was 0% in each case. In addition, the mortality at 100 mg/kg in the test with Aphis craccivora [2] and in the test with Plutella xylostella [4] was 100% throughout. Further, the mortality – broadly, the percentage killed – at 0.005 mg/kg in the test on Culex pipiens pallens [3] amounted to 100%. Moreover, in the test with Culex pipiens pallens [5], the mortality at 0.05 mg/kg worked out at 100%. Moreover, the mortality at 10 mg/kg in the test with Aphis craccivora [6] was found to be 51%; in the test with Plutella xylostella [12] it was 27%. The mortality at 200 mg/kg in the test with Aphis craccivora [7] and in the test with Plutella xylostella [13] was 100% in each case. The mortality at 0.01 mg/kg in the test on Culex pipiens pallens [8] was 100%. In addition, in the test with Culex pipiens pallens [9], the mortality at 0.025 mg/kg was 100%. Moreover, the mortality at 25 mg/kg with Plutella xylostella [10] is 43%; with Aphis craccivora [17] it was 100%. Further, the mortality at 0.0025 mg/kg in the test with Culex pipiens pallens [14] is 60%. Further, the mortality at 50 mg/kg was determined as 88% in the test on Plutella xylostella [15] and 100% in the test on Aphis craccivora [18]. Also, the mortality at 0.1 mg/kg in the test on Culex pipiens pallens [16] turned out to be 100%.

In the case of `CCCOC(Nc1c(SCC)c(C#N)nn1-c1c(Cl)cc(C(F)(F)F)cc1Cl)C(Cl)(Cl)Cl` (centres undefined), the mortality at 100 mg/kg stood at 90% in the test with Aphis craccivora [2] and 100% with Plutella xylostella [4]. The mortality at 0.005 mg/kg in the test on Culex pipiens pallens [3] was determined as 50%. Moreover, the mortality at 0.05 mg/kg in the test with Culex pipiens pallens [5] stood at 100%. Moreover, the mortality at 10 mg/kg with Aphis craccivora [6] turned out to be 0%; in the test on Plutella xylostella [12], 17%. In addition, the results for the mortality at 200 mg/kg with Aphis craccivora [7] and in the test with Plutella xylostella [13] were 95% and 100%, respectively. The mortality at 0.01 mg/kg with Culex pipiens pallens [8] worked out at 100%. Moreover, in the test on Culex pipiens pallens [9], the mortality at 0.025 mg/kg is 100%. In addition, the values for the mortality at 25 mg/kg in the test on Plutella xylostella [10] and in the test on Aphis craccivora [17] were 58% and 53%, respectively. In addition, the mortality at 50 mg/kg in the test on Plutella xylostella [15] is 89%; in the test on Aphis craccivora [18], 85%. Besides, in the test with Culex pipiens pallens [16], the mortality at 0.1 mg/kg amounted to 100%.

In the case of `CCOC(Nc1c(SCC)c(C#N)nn1-c1c(Cl)cc(C(F)(F)F)cc1Cl)C(Cl)(Cl)Cl` (centres undefined), the mortality at 100 mg/kg is 86% with Aphis craccivora [2] and 100% in the test on Plutella xylostella [4]. The mortality at 0.005 mg/kg with Culex pipiens pallens [3] came to 0%. In the test with Culex pipiens pallens [5], the mortality at 0.05 mg/kg is 100%. Moreover, the mortality at 10 mg/kg in the test on Aphis craccivora [6] was found to be 0%; in the test on Plutella xylostella [12], 18%. Also, the mortality at 200 mg/kg with Aphis craccivora [7] is 90%; with Plutella xylostella [13], 100%. For the same molecule, the mortality at 0.01 mg/kg with Culex pipiens pallens [8] is 100%. Besides, the mortality at 0.025 mg/kg in the test on Culex pipiens pallens [9] came out at 100%. The mortality at 25 mg/kg in the test with Plutella xylostella [10] was determined as 44%; with Aphis craccivora [17], 35%. Besides, the mortality at 50 mg/kg came to 96% in the test on Plutella xylostella [15] and 75% in the test with Aphis craccivora [18]. The mortality at 0.1 mg/kg in the test on Culex pipiens pallens [16] was determined as 100%.

`CCSc1c(C#N)nn(-c2c(Cl)cc(C(F)(F)F)cc2Cl)c1NC(OC)C(Cl)(Cl)Cl` (centres undefined): the mortality at 100 mg/kg in the test on Aphis craccivora [2] is 90%; with Plutella xylostella [4] it was 100%. For the same molecule, in the test on Culex pipiens pallens [3], the mortality at 0.005 mg/kg was found to be 100%. The mortality at 0.05 mg/kg in the test with Culex pipiens pallens [5] worked out at 100%. The mortality at 10 mg/kg with Aphis craccivora [6] and in the test with Plutella xylostella [12] was 0% throughout. Also, the mortality at 200 mg/kg stood at 93% with Aphis craccivora [7] and 100% with Plutella xylostella [13]. Moreover, the mortality at 0.01 mg/kg in the test with Culex pipiens pallens [8] came to 100%. Further, the mortality at 0.025 mg/kg in the test on Culex pipiens pallens [9] was 100%. Moreover, the mortality at 25 mg/kg with Plutella xylostella [10] worked out at 34%; with Aphis craccivora [17] it was 62%. Moreover, the mortality at 0.0025 mg/kg in the test with Culex pipiens pallens [14] is 30%. The results for the mortality at 50 mg/kg with Plutella xylostella [15] and in the test on Aphis craccivora [18] were 94% and 80%, respectively. Moreover, the mortality at 0.1 mg/kg in the test with Culex pipiens pallens [16] came to 100%.
